# Activity calls are given as the source filed them. The calls are words filed in the database; no cut-off is given here.
# What was measured:
# [1] = system: Rattus norvegicus; test: Potency in trained rats was determined with relative to reference compound […] at a dose of 12 (nmol/kg); format: functional
# [2] = system: Rattus norvegicus; test: Percentage of animals selecting drug lever in trained rats at a dose 47 (nmol/kg); format: functional
# Outline: (§1)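 Drug-naive rats held at about 80% of free-feeding weight were trained on a two-lever FR50 food schedule to tell ip LSD tartrate (186 nmol/kg, 0.08 mg/kg) from saline, given 30 min before sessions. Test drugs were given ip in saline (1 mL/kg). Tests ran under extinction and ended at 50 presses on either lever. Rats had to hold 85% correct on training days. Read-out was % selecting the drug lever per dose.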
# [3] = system: Rattus norvegicus; test: Compound was tested for its effect on animals. Value reported as number of rats disrupted in trained rats at a dose of 93 (nmol/kg); format: functional
# Outline: (§2)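 Two-lever drug discrimination in food-restricted rats (~80% free-feeding weight) trained on FR 50 to tell saline from LSD tartrate (186 nmol/kg, 0.08 mg/kg ip, 30 min pre-session). Test drugs were given ip in saline, 1 mL/kg. Test sessions ran under extinction, ending at 50 presses on either lever. Testing required 85% training accuracy. Counts of rats tested and disrupted were recorded, plus the percentage selecting the drug lever.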
# [4] = system: Rattus norvegicus; test: Compound was tested for its effect on animals. Value reported as number of rats disrupted in trained rats at a dose of 47 (nmol/kg); format: functional; outline: as §2
# [5] = system: Rattus norvegicus; test: Compound was tested for its effect on animals. Value reported as number of rats disrupted in trained rats at a dose of 12 (nmol/kg); format: functional; outline: as §2
# [6] = system: Rattus norvegicus; test: Compound was tested for its effect on animals. Value reported as number of rats disrupted in trained rats at a dose of 186 (nmol/kg); format: functional; outline: as §2
# [7] = system: Rattus norvegicus; test: Percentage of animals selecting drug lever in 1-Trained rats at a dose 186 (nmol/kg); format: functional; outline: as §2
# [8] = target: 5-hydroxytryptamine receptor 2A (Rattus norvegicus, UniProt P14842); test: Binding affinity was measured against 5-hydroxytryptamine 2A receptor by displacement of [3H]- ketanserin by lysergic acid amides
# Sequence of 5-hydroxytryptamine receptor 2A (P14842 whole entry): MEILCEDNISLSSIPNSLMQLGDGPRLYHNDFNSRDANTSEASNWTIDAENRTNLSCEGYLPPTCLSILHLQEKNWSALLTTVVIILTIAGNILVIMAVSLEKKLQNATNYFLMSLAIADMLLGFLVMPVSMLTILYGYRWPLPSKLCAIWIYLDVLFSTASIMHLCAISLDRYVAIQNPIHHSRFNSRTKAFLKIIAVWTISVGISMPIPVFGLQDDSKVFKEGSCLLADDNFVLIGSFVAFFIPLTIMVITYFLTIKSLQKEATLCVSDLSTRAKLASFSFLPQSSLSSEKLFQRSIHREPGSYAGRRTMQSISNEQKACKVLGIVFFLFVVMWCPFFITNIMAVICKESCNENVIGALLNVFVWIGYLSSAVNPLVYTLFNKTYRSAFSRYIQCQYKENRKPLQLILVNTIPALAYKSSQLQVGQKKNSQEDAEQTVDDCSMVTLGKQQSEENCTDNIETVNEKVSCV
# Outline: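 Rat frontal cortex membranes from pooled male Sprague-Dawley rats, preincubated at 37 °C, in 50 mM Tris HCl (pH 7.4) with 0.5 mM Na2EDTA, 0.1% ascorbate, 10 μM pargyline and 5.7 mM CaCl2. Triplicates. Three to four experiments combined.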
# [9] = system: Rattus norvegicus; test: Percentage of animals selecting drug lever in trained rats at a dose 12 (nmol/kg); format: functional; outline: as §2
# [10] = system: Rattus norvegicus; test: Compound was tested for its effect on animals. Value reported as number of rats disrupted in trained rats at a dose of 23 (nmol/kg); format: functional; outline: as §2
# [11] = system: Rattus norvegicus; test: Percentage of animals selecting drug lever in trained rats at a dose 23 (nmol/kg); format: functional; outline: as §2
# [12] = system: Rattus norvegicus; test: Percentage of animals selecting drug lever in trained rats at a dose 93 (nmol/kg); format: functional; outline: as §1
# [13] = system: Rattus norvegicus; test: Effective dose in trained rats was determined at a dose of 12 (nmol/kg); format: functional
# [14] = system: Rattus norvegicus; test: Effective dose in trained rats was determined at a dose of 186 (nmol/kg); format: functional
# [15] = system: Rattus norvegicus; test: Potency in trained rats was determined with relative to reference compound […] at a dose of 186 (nmol/kg); format: functional
# [16] = system: Rattus norvegicus; test: Percentage of animals selecting drug lever in trained rats at a dose 186 (nmol/kg); format: functional; outline: as §2
# [17] = system: Rattus norvegicus; test: Compound was tested for its effect on animals. Value reported as number of rats disrupted in trained rats at a dose of 465 (nmol/kg); format: functional; outline: as §2
# [18] = system: Rattus norvegicus; test: Effective dose in trained rats was determined at a dose of 47 (nmol/kg); format: functional
# [19] = system: Rattus norvegicus; test: Compound was tested for its effect on animals. Value reported as number of rats disrupted in trained rats at a dose of 290 (nmol/kg); format: functional; outline: as §2
# [20] = system: Rattus norvegicus; test: Percentage of animals selecting drug lever in trained rats at a dose 290 (nmol/kg); format: functional; outline: as §2
# [21] = system: Rattus norvegicus; test: Percentage of animals selecting drug lever in trained rats at a dose 372 (nmol/kg); format: functional; outline: as §2
# [22] = target: T1, 5-hydroxytryptamine receptor 1A (Rattus norvegicus, UniProt P19327); test: Binding affinity was measured against 5-hydroxytryptamine 1A receptor by displacement of [3H]8-OH-DPAT by lysergic acid amides
# T1 sequence (P19327 whole entry): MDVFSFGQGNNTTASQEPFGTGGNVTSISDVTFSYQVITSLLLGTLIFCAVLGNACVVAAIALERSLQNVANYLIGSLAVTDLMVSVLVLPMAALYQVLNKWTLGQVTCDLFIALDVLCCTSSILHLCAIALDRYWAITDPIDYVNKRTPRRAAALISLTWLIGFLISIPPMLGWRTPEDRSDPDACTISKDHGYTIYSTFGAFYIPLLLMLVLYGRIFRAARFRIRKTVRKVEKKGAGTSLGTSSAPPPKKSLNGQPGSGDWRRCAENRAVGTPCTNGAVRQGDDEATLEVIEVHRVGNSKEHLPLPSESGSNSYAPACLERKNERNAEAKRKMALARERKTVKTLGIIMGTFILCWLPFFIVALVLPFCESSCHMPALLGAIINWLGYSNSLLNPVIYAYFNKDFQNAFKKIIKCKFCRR
# Outline: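 Rat hippocampal membranes from pooled male Sprague-Dawley rats, preincubated at 37 °C, in 50 mM Tris HCl (pH 7.4) with 0.5 mM Na2EDTA, 0.1% ascorbate and 10 μM pargyline. Competition against 0.75 nM [3H]-8-OH-DPAT for 10 min at 37 °C, then GF/C filtration and scintillation counting. Triplicates. Three to four experiments combined, analysed with EBDA/LIGAND.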
# [23] = system: Rattus norvegicus; test: Compound was tested for its effect on animals. Value reported as number of rats disrupted in trained rats at a dose of 372 (nmol/kg); format: functional; outline: as §2
# [24] = system: Rattus norvegicus; test: Percentage of animals selecting drug lever in trained rats at a dose 465 (nmol/kg); format: functional; outline: as §1
# [25] = system: Rattus norvegicus; test: Compound was tested for its effect on animals. Value reported as number of rats disrupted in trained rats at a dose of 426 (nmol/kg); format: functional; outline: as §2
# [26] = system: Rattus norvegicus; test: Effective dose in trained rats was determined at a dose of 213 (nmol/kg); format: functional, organism-based
# [27] = system: Rattus norvegicus; test: Compound was tested for its effect on animals. Value reported as number of rats disrupted in trained rats at a dose of 639 (nmol/kg); format: functional; outline: as §2
# [28] = system: Rattus norvegicus; test: Percentage of animals selecting drug lever in trained rats at a dose 426 (nmol/kg); format: functional; outline: as §2
# [29] = system: Rattus norvegicus; test: Compound was tested for its effect on animals. Value reported as number of rats disrupted in trained rats at a dose of 213 (nmol/kg); format: functional; outline: as §2
# [30] = system: Rattus norvegicus; test: Percentage of animals selecting drug lever in trained rats at a dose 639 (nmol/kg); format: functional; outline: as §1
# [31] = system: Rattus norvegicus; test: Percentage of animals selecting drug lever in trained rats at a dose 213 (nmol/kg); format: functional; outline: as §2
smiles,measurement,setting,value
CC[C@@H](C)NC(=O)[C@@H]1C=C2c3cccc4[nH]cc(c34)C[C@H]2N(C)C1 [listing 1 of 2 here],Potency,[1],1.45
same,SDL,[2],75%
same,D,[3],0%
same,D,[4],0%
same,D,[5],0%
same,D,[6],0%
same,SDL,[7],88%
same,Ki,[8],8.8 nM
same,SDL,[9],13%
same,D,[10],0%
same,SDL,[11],50%
same,SDL,[12],75%
same,ED50,[13],0.033 µmol/kg
CCN(CC)C(=O)[C@@H]1C=C2c3cccc4[nH]cc(c34)C[C@H]2N(C)C1 [LYSERGIDE],ED50,[14],0.048 µmol/kg
same,Potency,[15],1
same,D,[6],0%
same,SDL,[16],100%
CC[C@@H](C)NC(=O)[C@@H]1C=C2c3cccc4[nH]cc(c34)C[C@H]2N(C)C1 [listing 2 of 2 here],D,[17],10%
same,ED50,[18],0.124 µmol/kg
same,D,[19],10%
same,SDL,[20],67%
same,SDL,[21],75%
same,Ki,[22],4.6 nM
same,D,[3],0%
same,D,[23],0%
same,D,[4],10%
same,Potency,[15],0.39
same,D,[6],27%
same,Ki,[8],34 nM
same,SDL,[24],100%
same,SDL,[12],50%
CCCCC[C@@H](C)NC(=O)[C@@H]1C=C2c3cccc4[nH]cc(c34)C[C@H]2N(C)C1,Ki,[22],3.3 nM
same,Ki,[8],80 nM
CCCCC(C)NC(=O)[C@@H]1C=C2c3cccc4[nH]cc(c34)C[C@H]2N(C)C1 (some centres not stated),Ki,[22],4.9 nM
same,D,[25],30%
same,ED50,[26],inactive
same,D,[27],12.5%
same,SDL,[28],0%
same,D,[29],30%
same,Ki,[8],55 nM
same,SDL,[30],0%
same,SDL,[31],29%
